Assay results: the RNAGym collection of RNA variant scans (doi:10.1126/science.aae0568)
This sample holds only a part of the variants without activity.

B1: tRNA (parent)
chain: GUUCCGUUGGCGUAAUGGUAACGCGUCUCCCUCCUAAGGAGAAGACUGCGGGUUCGAGUCCCGUACGGAACG

Variants of: B1
Experiment: yeast fitness relative to wild type (ratio to wild type); higher = fitter; tRNA-Arg(CCU), competitive growth, 37 C, YPD
In short: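 For this measurement, the tRNA-Arg(CCU) gene was varied by chemical synthesis at a 3% per-site mutation rate across 69 sites, and each variant was placed at the native genomic locus in Saccharomyces cerevisiae. The pooled strains went through a 24-hour competition in YPD at 37°C in six parallel replicates, with amplicons from start and end populations read by 100-nucleotide paired-end sequencing. Darwinian fitness relative to wild type followed from the change in each genotype's frequency. Genotypes needed ≥ 100 starting reads, and estimates < 0.5 were set to 0.5.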

Row | Variant | yeast fitness
1 | C29U U47A | 0.795
2 | C29U U47A A69U | 0.679
3 | C29U U47C | 0.923
4 | C29U U47C G67U A69U | ≤ 0.5
5 | C29U U53A C61U | 0.685
6 | C29U U53C C55G C62A | ≤ 0.5
7 | C29U U54A | 0.627
8 | C30A | 0.998
9 | C30A A36C C46G | 0.532
10 | C30A A36C G38A | ≤ 0.5
11 | C30A A36G A65G | 0.648
12 | C30A A36G G67C | 0.537
13 | C30A A36U A42G C60U A69C | ≤ 0.5
14 | C30A A36U C60U A69C | 0.6
15 | C30A A37C | 0.772
16 | C30A A37C G38C | ≤ 0.5
17 | C30A A37C G41A A43U G44C | ≤ 0.5
18 | C30A A37C G41A A43U G44C A70G | ≤ 0.5
19 | C30A A37G A57G | ≤ 0.5
20 | C30A A37U A40U C49U | ≤ 0.5
21 | C30A A37U G44C U53A | ≤ 0.5
22 | C30A A40C C46U C60U C66U | ≤ 0.5
23 | C30A A40C G56A | ≤ 0.5
24 | C30A A40G U59G A70C | ≤ 0.5

Row | Variant | yeast fitness
25 | C30A A40U G58U | ≤ 0.5
26 | C30A A42G U54A A57C | ≤ 0.5
27 | C30A A43C | 0.884
28 | C30A A43U C66U | 0.75
29 | C30A A45G U53A | 1.1
30 | C30A A57U | 0.768
31 | C30A A65C | 0.814
32 | C30A A65G | 1.02
33 | C30A A65U | 0.802
34 | C30A A65U A69C | 0.692
35 | C30A A69C | 1.03
36 | C30A A69G | 0.915
37 | C30A C31A C60U C62G | ≤ 0.5
38 | C30A C31G G39C | 0.535
39 | C30A C31U A36G | 0.587
40 | C30A C31U A45C | 0.663
41 | C30A C31U C60G | 0.565
42 | C30A C33A | 0.652
43 | C30A C34G | 0.682
44 | C30A C34G G50A C62U C66A | ≤ 0.5
45 | C30A C34U G63C | 0.698
46 | C30A C46G | 0.991
47 | C30A C46U G52A C55U | ≤ 0.5
48 | C30A C49A C60U | ≤ 0.5

Row | Variant | yeast fitness
49 | C30A C49A C66U | ≤ 0.5
50 | C30A C49U G67U | 0.608
51 | C30A C55U C62G | 0.508
52 | C30A C61A A65C | 0.578
53 | C30A C61A A69C | 0.609
54 | C30A C61U A65U | ≤ 0.5
55 | C30A C62G | 0.662
56 | C30A C62G A70U | 0.547
57 | C30A C62U G63A | ≤ 0.5
58 | C30A C62U G63A A69G | ≤ 0.5
59 | C30A C66A | 0.636
60 | C30A G38A G52A C55A A65C | ≤ 0.5
61 | C30A G38C C61A | 0.51
62 | C30A G41A U47C | 0.559
63 | C30A G41C | 0.796
64 | C30A G41C G51A | ≤ 0.5
65 | C30A G44A | 0.88
66 | C30A G44A A45C A70U | ≤ 0.5
67 | C30A G44A A45U C62U | ≤ 0.5
68 | C30A G44C U59A | ≤ 0.5
69 | C30A G48A U64A C66G | 0.611
70 | C30A G48C | 0.797
71 | C30A G50A A65C | 0.628
72 | C30A G51A | 0.774

Row | Variant | yeast fitness
73 | C30A G51C | 0.508
74 | C30A G51C C55A C66U | ≤ 0.5
75 | C30A G51C C62G | ≤ 0.5
76 | C30A G52A | 0.813
77 | C30A G52A A65U | ≤ 0.5
78 | C30A G56A | 1.04
79 | C30A G56A C60G | ≤ 0.5
80 | C30A G56C | 0.639
81 | C30A G56U | 0.831
82 | C30A G56U A65G | ≤ 0.5
83 | C30A G63A U64C | 0.893
84 | C30A G63C | 0.774
85 | C30A G67C | 0.841
86 | C30A G67U | 0.671
87 | C30A U32G G67A A69C | ≤ 0.5
88 | C30A U35A C61G | ≤ 0.5
89 | C30A U35C A37U | 0.547
90 | C30A U47C | 0.775
91 | C30A U47C G58A A69U | 0.563
92 | C30A U47C G67U | ≤ 0.5
93 | C30A U53C | 0.82
94 | C30A U53C A70C | 0.506
95 | C30A U53G C60G C62A A70U | 0.515
96 | C30A U54A A57C | 0.548

Row | Variant | yeast fitness
97 | C30G | 0.68
98 | C30G A36C | 0.561
99 | C30G A36G | 0.679
100 | C30G A36G A57U | ≤ 0.5
101 | C30G A36G A57U A65U C66U | ≤ 0.5
102 | C30G A36U | 0.538
103 | C30G A37C A45G | 0.633
104 | C30G A37C C46G | ≤ 0.5
105 | C30G A37C C46G G56A | ≤ 0.5
106 | C30G A37G A65G | ≤ 0.5
107 | C30G A37U C61U | ≤ 0.5
108 | C30G A40C U64A | 0.565
109 | C30G A40G C49U | ≤ 0.5
110 | C30G A40U C46U | 0.558
111 | C30G A42C | 0.631
112 | C30G A42G | 0.626
113 | C30G A42G A45G | ≤ 0.5
114 | C30G A42U A45G | ≤ 0.5
115 | C30G A42U A45G C61U G67A | ≤ 0.5
116 | C30G A42U G51C | ≤ 0.5
117 | C30G A43C C60G C66U | ≤ 0.5
118 | C30G A43C C62U | 0.533
119 | C30G A43U G48C C55A | 0.557
120 | C30G A43U G48C U64G | ≤ 0.5

Row | Variant | yeast fitness
121 | C30G A45C C46U | 0.612
122 | C30G A45G | 0.698
123 | C30G A45G G56A | 0.526
124 | C30G A57G | 0.616
125 | C30G A57G G63A | ≤ 0.5
126 | C30G A57U | 0.609
127 | C30G A57U C60G | ≤ 0.5
128 | C30G A57U C60G A65U | 0.531
129 | C30G A57U C66U A70U | ≤ 0.5
130 | C30G A65G | 0.639
131 | C30G A69C | 0.687
132 | C30G A69G | ≤ 0.5
133 | C30G C31A A36G G63C | ≤ 0.5
134 | C30G C31G A43G G56C | ≤ 0.5
135 | C30G C31G G38C C46G | 0.768
136 | C30G C31G G38C C46G A69C | 0.572
137 | C30G C31G G38C C46G C49U | 0.532
138 | C30G C31G U32A C66U | 0.527
139 | C30G C31G U64C A65C | ≤ 0.5
140 | C30G C31U | 0.678
141 | C30G C31U C61G | 0.557
142 | C30G C31U G56A C62U A69G | ≤ 0.5
143 | C30G C33A C49A | 0.618
144 | C30G C33A G50A G52A C60U C61G | ≤ 0.5

Row | Variant | yeast fitness
145 | C30G C33G A69C | 0.544
146 | C30G C33G A70U | 0.532
147 | C30G C33G C34U A42U A65C | ≤ 0.5
148 | C30G C33G C34U A42U C55A | ≤ 0.5
149 | C30G C33G C34U A42U C66U G67C | ≤ 0.5
150 | C30G C33G C60G | ≤ 0.5
151 | C30G C33G C60G A70C | ≤ 0.5
152 | C30G C33G G48C C60A | 0.586
153 | C30G C33U | 0.555
154 | C30G C33U A45U | 0.57
155 | C30G C33U C49U | 0.556
156 | C30G C33U C49U G56A | ≤ 0.5
157 | C30G C33U G58C U64A | 0.56
158 | C30G C34G G39C A69C | ≤ 0.5
159 | C30G C34G G63C | ≤ 0.5
160 | C30G C34U A36U A65U | 0.612
161 | C30G C34U U47A C49A | 0.691
162 | C30G C46A A70G | 0.591
163 | C30G C46A C60A | ≤ 0.5
164 | C30G C46A U47G C49A G52A G58C C61U U64G A65G | ≤ 0.5
165 | C30G C46G | 0.693
166 | C30G C46G C60U A69G | ≤ 0.5
167 | C30G C46G G52C G68C | ≤ 0.5
